Experimental data published in ChEMBL document CHEMBL1152262, “New cyclic somatostatin analogues containing a pyrazinone ring: importance of Tyr for antiproliferative activity” (2008).
Where a SMILES comes first, the peptide text is derived from it. Bridges are numbered along the chain shown (N, C = ends). [ ]: non-standard residue; d: D form.

Key:
Assay type in all cases: functional
A-431 [1] = assay: Antiproliferative activity against human A431 cells at 10 uM by MTT assay
Summary of the method: (§1)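 MTT read-out of proliferation in A431 (human epithelial tumour) and SW480 (human colon carcinoma) cells, both described as expressing SSTRs. Each analogue was tested at […]. TT-232 and cycloheximide were run as positive controls.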

A-431 [2] = assay: Antiproliferative activity against human A431 cells at 50 uM by MTT assay; summary of the method: as §1
SW480 [3] = assay: Antiproliferative activity against human SW480 cells at 10 uM by MTT assay; summary of the method: as §1
SW480 [4] = assay: Antiproliferative activity against human SW480 cells at 25 uM by MTT assay; summary of the method: as §1
SW480 [5] = assay: Antiproliferative activity against human SW480 cells at 50 uM by MTT assay; summary of the method: as §1
A-431 [6] = assay: Antiproliferative activity against human A431 cells at 25 uM by MTT assay; summary of the method: as §1

| Structure (SMILES) | Activity (A-431 [1]) [%] | Activity (A-431 [2]) [%] | Activity (SW480 [3]) [%] | Activity (SW480 [4]) [%] | Activity (SW480 [5]) [%] | Activity (A-431 [6]) [%] |
| --- | --- | --- | --- | --- | --- | --- |
| C[C@@H](O)[C@H](NC(=O)[C@@H]1CSSC[C@H](NC(=O)[C@H](N)Cc2ccccc2)C(=O)N[C@@H](Cc2ccc(O)cc2)C(=O)N[C@H](Cc2c[nH]c3ccccc23)C(=O)N[C@@H](CCCCN)C(=O)N1)C(N)=O [TT-232] (H-[dF]CY[dW]KCT-NH2; disulfide 2-6) | 50 | 80 | 13 | 47 | 88 | 60 |
| Cc1cc(O)cc(C)c1C[C@@H]1NC(=O)CCc2nc(C)c([nH]c2=O)CCCCNC(=O)[C@H](CCCCN)NC(=O)[C@@H](Cc2c[nH]c3ccccc23)NC1=O | 0 | 0 | 2 | 11 | 7 | 0 |
| Cc1nc2c(=O)[nH]c1CCC(=O)N[C@@H](Cc1ccccc1)C(=O)N[C@H](Cc1c[nH]c3ccccc13)C(=O)N[C@@H](CCCCN)C(=O)NCCCC2 | 31 | 25 | 0 | 7 | 0 | 28 |
| Cc1cc(O)cc(C)c1C[C@@H]1NC(=O)CCc2[nH]c(=O)c(nc2C)CCCCNC(=O)[C@H](CCCCN)NC(=O)[C@@H](Cc2c[nH]c3ccccc23)NC1=O | 0 | 0 | 8 | 16 | 14 | 0 |
| C[C@@H]1C[C@@H]([C@H](O)CC2CC(=O)NC(=O)C2)C(=O)[C@@H](C)C1 [CYCLOHEXIMIDE] | 40 | 80 | 68 | 85 | 92 | 70 |
| Cc1nc2c(=O)[nH]c1CCCCNC(=O)[C@H](CCCCN)NC(=O)[C@@H](Cc1c[nH]c3ccccc13)NC(=O)[C@H](Cc1ccc(O)cc1)NC(=O)CC2 | 28 | 58 | 35 | 31 | 35 | 42 |
| Cc1nc2c(=O)[nH]c1CCC(=O)N[C@@H](Cc1ccc(O)cc1)C(=O)N[C@H](Cc1c[nH]c3ccccc13)C(=O)N[C@@H](CCCCN)C(=O)NCCCC2 | 19 | 56 | 24 | 23 | 7 | 36 |
| Cc1nc2c(=O)[nH]c1CCCCNC(=O)[C@H](CCCCN)NC(=O)[C@@H](Cc1c[nH]c3ccccc13)NC(=O)[C@H](Cc1ccccc1)NC(=O)CC2 | 0 | 0 | 2 | 4 | 4 | 0 |
